# From ChEMBL document CHEMBL3627607, “A Novel Pyrazolopyridine with in Vivo Activity in Plasmodium berghei- and Plasmodium falciparum-Infected Mouse Models from Structure-Activity Relationship Studies around the Core of Recently Identified Antimalarial Imidazopyridazines” (J Med Chem, 2015)
# Assays:
# [1] = Tmax in Plasmodium falciparum 3D7 infected in non-myelodepleted NOD-SCID IL2Rgammanull mouse engrafted with human erythrocytes at 10 mg/kg, po; format: ADME, organism-based; conditions: in vivo
# Summary of the method: (§1)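 Humanized NSG mice infected with P. falciparum received one oral dose per day for 4 consecutive days. Blood was sampled for exposure, with levels of both parent and its main active metabolite measured. Tmax was taken from the blood concentration–time profile after oral dosing.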
# [2] = Tmax in Plasmodium falciparum 3D7 infected in non-myelodepleted NOD-SCID IL2Rgammanull mouse engrafted with human erythrocytes at 30 mg/kg, po; format: ADME, organism-based; conditions: in vivo; summary of the method: as §1
# [3] = AUC (0 to 8 hrs) in Plasmodium falciparum 3D7 infected in non-myelodepleted NOD-SCID IL2Rgammanull mouse engrafted with human erythrocytes at 0.1 mg/kg, po; format: ADME, organism-based; design: time < 8 hr, dose 0.1 mg/kg, route oral; conditions: in vivo
# Summary of the method: (§2)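 Engrafted NSG (scid IL2Rgc null) mice infected with P. falciparum were given one oral dose per day for four days. Blood was sampled to measure parent and its sulfone metabolite.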
# [4] = AUC (0 to 23 hrs) in Plasmodium falciparum 3D7 infected in non-myelodepleted NOD-SCID IL2Rgammanull mouse engrafted with human erythrocytes at 0.5 mg/kg, po; format: ADME, organism-based; design: time < 23 hr, dose 0.5 mg/kg, route oral; conditions: in vivo; summary of the method: as §2
# [5] = AUC (0 to 23 hrs) in Plasmodium falciparum 3D7 infected in non-myelodepleted NOD-SCID IL2Rgammanull mouse engrafted with human erythrocytes at 10 mg/kg, po; format: ADME, organism-based; design: dose 10 mg/kg, time < 23 hr, route oral; conditions: in vivo; summary of the method: as §2
# [6] = Drug level in mouse blood at 50 mg/kg, po after 1 hr; format: ADME, organism-based; conditions: read-out: Drug uptake
# Summary of the method: (§3)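 Snapshot whole-blood levels of parent and its sulfone metabolite at 1, 4 and 24 h after the first 50 mg/kg oral dose. Samples came from the P. berghei-infected efficacy mice, dosed in HPMC suspension vehicle.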
# [7] = Tmax in Plasmodium falciparum 3D7 infected in non-myelodepleted NOD-SCID IL2Rgammanull mouse engrafted with human erythrocytes at 0.1 mg/kg, po; format: ADME, organism-based; conditions: in vivo; summary of the method: as §2
# [8] = Cmax in Plasmodium falciparum 3D7 infected in non-myelodepleted NOD-SCID IL2Rgammanull mouse engrafted with human erythrocytes at 30 mg/kg, po; format: ADME, organism-based; design: dose 30 mg/kg, route oral; conditions: in vivo; summary of the method: as §2
# [9] = Plasma clearance in rat at 3 mg/kg, iv; format: ADME, organism-based
# Liver microsome [10] = experiment: Drug level in rat liver microsomes treated with 5-(3-(Cyclopropylsulfonyl)phenyl)-3-(4-(methylsulfinyl)-phenyl)pyrazolo[1,5-a]pyridine at 10 uM after 1 hr by LC-MS/MS analysis; format: ADME
# Summary of the method: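 Metabolites identified by LC-ESI-MS/MS after in vitro incubation with rat liver microsomes.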
# Plasmodium berghei [11] = experiment: Antiplasmodial activity against Plasmodium berghei ANKA expressing GFP infected in mouse assessed as means survival days at 50 mg/kg, po qd for 4 days; format: functional
# Summary of the method: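 Mice (n = 3) infected with GFP-transfected P. berghei ANKA. Compounds dissolved or suspended in HPMC vehicle (0.5% w/v hydroxypropylmethylcellulose, 0.5% v/v benzyl alcohol, 0.4% v/v Tween 80, 0.9% w/v NaCl in water). Dosed orally 4, 24, 48 and 72 h after infection. Parasitemia read by flow cytometry (detection limit 0.1%). Survival recorded as mean survival time in days.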
# Plasmodium falciparum [12] = experiment: Antiplasmodial activity against multidrug resistant Plasmodium falciparum K1 infected in human erythrocytes after 48 hrs by [3H]-hypoxanthine incorporation assay; format: functional, organism-based
# [13] = AUC (0 to 23 hrs) in Plasmodium falciparum 3D7 infected in non-myelodepleted NOD-SCID IL2Rgammanull mouse engrafted with human erythrocytes at 30 mg/kg, po; format: ADME, organism-based; design: dose 30 mg/kg, time < 23 hr, route oral; conditions: in vivo; summary of the method: as §2
# [14] = Cmax in Plasmodium falciparum 3D7 infected in non-myelodepleted NOD-SCID IL2Rgammanull mouse engrafted with human erythrocytes at 10 mg/kg, po; format: ADME, organism-based; design: dose 10 mg/kg, route oral; conditions: in vivo; summary of the method: as §2
# [15] = Tmax in Plasmodium falciparum 3D7 infected in non-myelodepleted NOD-SCID IL2Rgammanull mouse engrafted with human erythrocytes at 1.5 mg/kg, po; format: ADME, organism-based; conditions: in vivo; summary of the method: as §1
# [16] = Metabolic stability of the compound in mouse liver microsomes assessed as compound remaining at 0.1 uM after 30 mins by LC-MS/MS analysis; format: ADME; conditions: 0.5 h
# Plasmodium falciparum [17] = experiment: Antiplasmodial activity against drug sensitive Plasmodium falciparum NF54 infected in human erythrocytes after 48 hrs by [3H]-hypoxanthine incorporation assay; format: functional, organism-based
# Liver microsome [18] = experiment: Metabolic stability of the compound in rat liver microsomes assessed as compound remaining at 0.1 uM after 30 mins by LC-MS/MS analysis; format: ADME; conditions: 0.5 h
# Liver microsome [19] = experiment: Metabolic stability of the compound in human liver microsomes assessed as compound remaining at 0.1 uM after 30 mins by LC-MS/MS analysis; format: ADME; conditions: 0.5 h
# [20] = Volume of distribution in rat at 3 mg/kg, iv; format: ADME, organism-based; conditions: in vivo
# [21] = Cmax in Plasmodium falciparum 3D7 infected in non-myelodepleted NOD-SCID IL2Rgammanull mouse engrafted with human erythrocytes at 1.5 mg/kg, po; format: ADME, organism-based; design: dose 1.5 mg/kg, route oral; conditions: in vivo; summary of the method: as §2
# Blood [22] = experiment: Drug level in mouse blood at 50 mg/kg, po after 24 hrs; format: ADME, organism-based; conditions: in vivo, 24 h, BLD = below limit of detection; summary of the method: as §3
# [23] = Tmax in Plasmodium falciparum 3D7 infected in non-myelodepleted NOD-SCID IL2Rgammanull mouse engrafted with human erythrocytes at 0.5 mg/kg, po; format: ADME, organism-based; conditions: in vivo; summary of the method: as §1
# [24] = Oral bioavailability in rat at 10 mg/kg; format: ADME, organism-based; conditions: in vivo
# [25] = Cmax in Plasmodium falciparum 3D7 infected in non-myelodepleted NOD-SCID IL2Rgammanull mouse engrafted with human erythrocytes at 0.1 mg/kg, po; format: ADME, organism-based; design: dose 0.1 mg/kg, route oral; conditions: in vivo; summary of the method: as §2
# [26] = AUC (0 to 23 hrs) in Plasmodium falciparum 3D7 infected in non-myelodepleted NOD-SCID IL2Rgammanull mouse engrafted with human erythrocytes at 1.5 mg/kg, po; format: ADME, organism-based; design: time < 23 hr, dose 1.5 mg/kg, route oral; conditions: in vivo; summary of the method: as §2
# Plasmodium berghei [27] = experiment: Antiplasmodial activity against Plasmodium berghei ANKA expressing GFP infected in mouse assessed as reduction of parasitemia level at 50 mg/kg, po qd for 4 days measured on day 4 post last dose by flow cytometric analysis relative to control; format: functional; design: scale not given: the % may be the effect or the level left
# Summary of the method: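 Mice (n = 3) infected with GFP-transfected P. berghei ANKA. Test agents were suspended in HPMC vehicle (0.5% w/v hydroxypropylmethylcellulose, 0.5% v/v benzyl alcohol, 0.4% v/v Tween 80, 0.9% w/v NaCl in water). Dosed orally at 4, 24, 48 and 72 h post-infection. Parasitemia read by flow cytometry on day 4 (96 h), detection limit 0.1%. Activity = control-minus-treated mean % parasitemia, relative to control.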
# Plasmodium berghei [28] = experiment: Antiplasmodial activity against sporozoite stage of Plasmodium berghei expressing luciferase infected in human HepG2-A16-CD81EGFP cells preincubated with cells for 18 hrs followed by protozoal infection measured after 48 hrs by bioluminescence assay; format: functional, organism-based
# Summary of the method: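 HepG2 cells were pretreated 18 h with compound, then infected with freshly dissected luciferase-expressing P. berghei sporozoites. After a further 48 h with compound, viability of exoerythrocytic forms and of HepG2 host cells was read by bioluminescence.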
# Blood [29] = experiment: Drug level in rat blood treated with 5-(3-(Cyclopropylsulfonyl)phenyl)-3-(4-(methylsulfinyl)-phenyl)pyrazolo[1,5-a]pyridine at 20 mg/kg, po and 5 mg/kg, iv by LC-MS/MS analysis; format: ADME, organism-based; conditions: in vivo
# Summary of the method: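 Metabolites identified by LC-ESI-MS/MS in blood samples from the rat PK study (oral and intravenous dosing).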
# [30] = Half life in rat at 10 mg/kg, po; format: ADME, organism-based; conditions: in vivo
# [31] = Cmax in Plasmodium falciparum 3D7 infected in non-myelodepleted NOD-SCID IL2Rgammanull mouse engrafted with human erythrocytes at 0.5 mg/kg, po; format: ADME, organism-based; design: dose 0.5 mg/kg, route oral; conditions: in vivo; summary of the method: as §2
# [32] = Half life in rat at 3 mg/kg, iv; format: ADME, organism-based; conditions: in vivo
# [33] = Drug level in mouse blood at 50 mg/kg, po after 4 hrs; format: ADME, organism-based; conditions: read-out: Drug uptake; summary of the method: as §3
compound,measurement,setting,value
CS(=O)(=O)c1ccc(-c2cnn3ccc(-c4cccc(S(=O)(=O)C5CC5)c4)cc23)cc1,Tmax,[1],4 h
same,Tmax,[2],8 h
same,AUC(0-t) at 8 h,[3],139 ng·h/mL
same,AUC(0-t) at 23 h,[4],1010 ng·h/mL
same,AUC(0-t) at 23 h,[5],24800 ng·h/mL
same,concentration at 1 h,[6],697 nM
same,Tmax,[7],2 h
same,Cmax,[8],7430 ng/mL
same,clearance,[9],3.5 mL/min/kg
same,Drug metabolism,Liver microsome [10],metabolite_detected
same,MSD,Plasmodium berghei [11],7 days
same,IC50,Plasmodium falciparum [12],2.4 nM
same,AUC(0-t) at 23 h,[13],78300 ng·h/mL
same,Cmax,[14],2600 ng/mL
same,Tmax,[15],2 h
same,Stability,[16],Stable
same,IC50,Plasmodium falciparum [17],2.7 nM
same,Stability,Liver microsome [18],Stable
same,Stability,Liver microsome [19],Stable
same,Vd,[20],0.8 L/kg
same,Cmax,[21],467 ng/mL
same,Drug uptake,Blood [22],BLD
same,Tmax,[23],2 h
same,bioavailability,[24],61%
same,Cmax,[25],25 ng/mL
same,AUC(0-t) at 23 h,[26],3200 ng·h/mL
same,Activity,Plasmodium berghei [27],71%
same,IC50,Plasmodium berghei [28],20 nM
same,Drug metabolism,Blood [29],metabolite_detected
same,half-life,[30],5.7 h
same,Cmax,[31],106 ng/mL
same,half-life,[32],2.7 h
same,concentration at 4 h,[33],1060 nM
